In ChEMBL document CHEMBL1629431, “Synthesis and antitumor activity of some 2, 3-disubstituted quinazolin-4(3H)-ones and 4, 6- disubstituted- 1, 2, 3, 4-tetrahydroquinazolin-2H-ones” (2010):

Columns and labels:
Assay type in all cases: functional
SF-295 = assay: Growth inhibition of human SF295 cells at 10 uM after 48 hrs by coulter counter method; conditions: SF-295, 48 h, read-out: GI
In short: (§1)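 Single high-dose NCI 60-cell-line panel screen across nine tumor subpanels. Test solutions (0.2 mL) were added in duplicate to wells holding 1.8 mL of culture at 6 × 10⁴ cells/mL. Controls got PBS and DMSO at identical dilutions. Incubation was 48 h at 37 °C in humidified 5% CO₂. Cells were diluted 10-fold in saline, Coulter-counted and dilution-corrected. Results were expressed as percent growth inhibition versus control.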

HL-60(TB) = assay: Growth inhibition of human HL-60(TB) cells at 10 uM after 48 hrs by coulter counter method; conditions: HL-60, 48 h, read-out: GI
In short: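 Part of the NCI 60-cell-line single-high-dose panel. Cells were seeded at 6 × 10⁴ cells/mL with test solution in duplicate wells, alongside PBS/DMSO controls at identical dilutions. Plates were held 48 h at 37 °C in a humidified 5% CO₂ incubator. Cells were then diluted 10-fold in saline and counted by Coulter counter, with counts corrected for dilution. Results are percent growth of treated cells, reported as GI %.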

K562 = assay: Growth inhibition of human K562 cells at 10 uM after 48 hrs by coulter counter method; conditions: K562, 48 h, read-out: GI; in short: as §1
MOLT-4 = assay: Growth inhibition of human MOLT4 cells at 10 uM after 48 hrs by coulter counter method; conditions: MOLT-4, 48 h, read-out: GI; in short: as §1
[1] = Growth inhibition of human […] cells at 10 uM after 48 hrs by coulter counter method; conditions: read-out: GI; in short: as §1
A549 = assay: Growth inhibition of human A549 cells at 10 uM after 48 hrs by coulter counter method; conditions: A549, 48 h, read-out: GI; in short: as §1
HOP-92 = assay: Growth inhibition of human HOP92 cells at 10 uM after 48 hrs by coulter counter method; conditions: HOP-92, 48 h, read-out: GI; in short: as §1
NCI-H226 = assay: Growth inhibition of human NCI-H226 cells at 10 uM after 48 hrs by coulter counter method; conditions: NCI-H226, 48 h, read-out: GI; in short: as §1
NCI-H23 = assay: Growth inhibition of human NCI-H23 cells at 10 uM after 48 hrs by coulter counter method; conditions: NCI-H23, 48 h, read-out: GI; in short: as §1
NCI-H522 = assay: Growth inhibition of human NCI-H522 cells at 10 uM after 48 hrs by coulter counter method; conditions: NCI-H522, 48 h, read-out: GI; in short: as §1
COLO 205 = assay: Growth inhibition of human COLO205 cells at 10 uM after 48 hrs by coulter counter method; conditions: COLO 205, 48 h, read-out: GI; in short: as §1
HCT-116 = assay: Growth inhibition of human HCT116 cells at 10 uM after 48 hrs by coulter counter method; conditions: HCT-116, 48 h, read-out: GI; in short: as §1
KM12 = assay: Growth inhibition of human KM12 cells at 10 uM after 48 hrs by coulter counter method; conditions: KM12, 48 h, read-out: GI; in short: as §1
SF-268 = assay: Growth inhibition of human SF268 cells at 10 uM after 48 hrs by coulter counter method; conditions: SF-268, 48 h, read-out: GI; in short: as §1
SF-539 = assay: Growth inhibition of human SF539 cells at 10 uM after 48 hrs by coulter counter method; conditions: SF-539, 48 h, read-out: GI; in short: as §1
SNB-75 = assay: Growth inhibition of human SNB75 cells at 10 uM after 48 hrs by coulter counter method; conditions: SNB-75, 48 h, read-out: GI; in short: as §1
U-251 = assay: Growth inhibition of human U251 cells at 10 uM after 48 hrs by coulter counter method; conditions: U-251, 48 h, read-out: GI; in short: as §1
M14 = assay: Growth inhibition of human M14 cells at 10 uM after 48 hrs by coulter counter method; conditions: M14, 48 h, read-out: GI; in short: as §1
SK-MEL-2 = assay: Growth inhibition of human SK-MEL-2 cells at 10 uM after 48 hrs by coulter counter method; conditions: SK-MEL-2, 48 h, read-out: GI; in short: as §1
SK-MEL-28 = assay: Growth inhibition of human SK-MEL-28 cells at 10 uM after 48 hrs by coulter counter method; conditions: SK-MEL-28, 48 h, read-out: GI; in short: as §1
UACC-62 = assay: Growth inhibition of human UACC62 cells at 10 uM after 48 hrs by coulter counter method; conditions: UACC-62, 48 h, read-out: GI; in short: as §1
IGROV-1 = assay: Growth inhibition of human IGROV1 cells at 10 uM after 48 hrs by coulter counter method; conditions: IGROV-1, 48 h, read-out: GI; in short: as §1
OVCAR-4 = assay: Growth inhibition of human OVCAR4 cells at 10 uM after 48 hrs by coulter counter method; conditions: OVCAR-4, 48 h, read-out: GI; in short: as §1
OVCAR-8 = assay: Growth inhibition of human OVCAR8 cells at 10 uM after 48 hrs by coulter counter method; conditions: OVCAR-8, 48 h, read-out: GI; in short: as §1
SK-OV-3 = assay: Growth inhibition of human SKOV3 cells at 10 uM after 48 hrs by coulter counter method; conditions: SK-OV-3, 48 h, read-out: GI; in short: as §1
786-0 = assay: Growth inhibition of human 786-0 cells at 10 uM after 48 hrs by coulter counter method; conditions: 786-0, 48 h, read-out: GI; in short: as §1
CAKI-1 = assay: Growth inhibition of human Caki1 cells at 10 uM after 48 hrs by coulter counter method; conditions: CAKI-1, 48 h, read-out: GI; in short: as §1
SN12C = assay: Growth inhibition of human SN12C cells at 10 uM after 48 hrs by coulter counter method; conditions: read-out: GI; in short: as §1
UO-31 = assay: Growth inhibition of human UO31 cells at 10 uM after 48 hrs by coulter counter method; conditions: UO-31, 48 h, read-out: GI; in short: as §1
PC-3 = assay: Growth inhibition of human PC3 cells at 10 uM after 48 hrs by coulter counter method; conditions: PC-3, 48 h, read-out: GI; in short: as §1
MCF7 = assay: Growth inhibition of human MCF7 cells at 10 uM after 48 hrs by coulter counter method; conditions: MCF7, 48 h, read-out: GI; in short: as §1
MDA-MB-231 = assay: Growth inhibition of human MDA-MB-231 cells at 10 uM after 48 hrs by coulter counter method; conditions: MDA-MB-231, 48 h, read-out: GI; in short: as §1
[2] = Growth inhibition of human Hs 578T cells at 10 uM after 48 hrs by coulter counter method; conditions: read-out: GI; in short: as §1
T47D = assay: Growth inhibition of human T47D cells at 10 uM after 48 hrs by coulter counter method; conditions: read-out: GI; in short: as §1
MDA-MB-468 = assay: Growth inhibition of human MDA-MB-468 cells at 10 uM after 48 hrs by coulter counter method; conditions: MDA-MB-468, 48 h, read-out: GI; in short: as §1

SMILES: COc1ccc(-n2c(Nc3cc(O)[nH]c(=O)n3)nc3ccccc3c2=O)cc1
- inhibition of growth at 10 µM (SF-295): 80.8%

SMILES: CSc1nc2ccccc2c(=O)n1-c1ccc(Cl)cc1
- inhibition of growth at 10 µM (HL-60(TB)): 32%
- inhibition of growth at 10 µM (K562): 44.1%
- inhibition of growth at 10 µM (MOLT-4): 31.4%
- inhibition of growth at 10 µM [1]: 35.8%
- inhibition of growth at 10 µM (A549): 30%
- inhibition of growth at 10 µM (HOP-92): 30%
- inhibition of growth at 10 µM (NCI-H226): 30%
- inhibition of growth at 10 µM (NCI-H23): 30%
- inhibition of growth at 10 µM (NCI-H522): 30%
- inhibition of growth at 10 µM (COLO 205): 30%
- inhibition of growth at 10 µM (HCT-116): 30%
- inhibition of growth at 10 µM (KM12): 30%
- inhibition of growth at 10 µM (SF-268): 30%
- inhibition of growth at 10 µM (SF-539): 30%
- inhibition of growth at 10 µM (SNB-75): 30%
- inhibition of growth at 10 µM (U-251): 30%
- inhibition of growth at 10 µM (M14): 30%
- inhibition of growth at 10 µM (SK-MEL-2): 30%
- inhibition of growth at 10 µM (SK-MEL-28): 30%
- inhibition of growth at 10 µM (UACC-62): 30%
- inhibition of growth at 10 µM (IGROV-1): 30%
- inhibition of growth at 10 µM (OVCAR-4): 30%
- inhibition of growth at 10 µM (OVCAR-8): 30%
- inhibition of growth at 10 µM (SK-OV-3): 30%
- inhibition of growth at 10 µM (786-0): 30%
- inhibition of growth at 10 µM (CAKI-1): 30%
- inhibition of growth at 10 µM (SN12C): 30%
- inhibition of growth at 10 µM (UO-31): 30%
- inhibition of growth at 10 µM (PC-3): 50.3%
- inhibition of growth at 10 µM (MCF7): 30%
- inhibition of growth at 10 µM (MDA-MB-231): 30%
- inhibition of growth at 10 µM [2]: 30%
- inhibition of growth at 10 µM (T47D): 47%
- inhibition of growth at 10 µM (MDA-MB-468): 30%

SMILES: CCn1c(Nc2cc(O)nc(S)n2)nc2ccccc2c1=O
- inhibition of growth at 10 µM (SF-295): 59.9%
